{"source": "paper PMC9323481", "about": "(Diabetes, Obesity & Metabolism, 2022)", "assay_type_in_all_cases": "in vivo, human", "key": {"[1]": {"system": "patients with type 2 diabetes and CKD", "experiment": "Fasting plasma glucose and HbA1c", "details": "s.c. once daily, 50-300 μg; for Change in LS mean fasting plasma glucose from baseline to day 32: 32 days"}, "[2]": {"system": "patients with type 2 diabetes and CKD", "experiment": "Continuous glucose monitoring", "outline": "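Double-blind, placebo-controlled, once-daily s.c. dosing titrated 50→100→200→300 μg over 32 days. Continuous glucose monitoring gave the percentage of time with interstitial glucose in the target range of 70-180 mg/dl (3.9-10 mmol/L) over a 7-day period, at baseline and in the final week of treatment. Change analysed by Wilcoxon rank-sum test, intent-to-treat population.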"}, "[3]": {"system": "patients with type 2 diabetes and CKD on insulin ≥20 units per day", "experiment": "Total daily insulin dose", "details": "participants on insulin ≥20 units per day; range –194, 20; placebo 0.0, p = .073", "outline": "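Exploratory endpoint: change in total daily insulin dose from baseline to end of dosing, in participants on ≥20 units/day. Randomization was stratified by insulin dose (≥20 vs <20 units/day). Dosing was once-daily s.c., titrated 50-300 μg over 32 days, against placebo. Analysed by two-sample t-test with unequal variance and Satterthwaite approximation.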"}, "[4]": {"system": "patients with type 2 diabetes and CKD", "experiment": "Bodyweight", "details": "p < .001", "outline": "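Randomized 1:1, double-blind; test compound or placebo given s.c. once daily each morning. Test compound dose titration: 50 μg for 4 days, 100 μg for 7 days, 200 μg for 7 days, then 300 μg for 14 days. Percentage and absolute change in bodyweight from baseline, intent-to-treat population. ANCOVA with treatment as fixed factor and baseline as covariate.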"}, "[5]": {"system": "patients with type 2 diabetes and CKD", "experiment": "UACR and eGFR", "outline": "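Exploratory endpoints: change from baseline in mean urinary albumin-to-creatinine ratio (UACR) and eGFR. Dosing was randomized, double-blind, once-daily s.c., titrated 50-300 μg over 32 days, against placebo. Change in UACR was analysed by t-test with unequal variance. Continuous endpoints were analysed by ANCOVA with baseline as covariate, intent-to-treat population.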"}, "[6]": {"system": "patients with type 2 diabetes and CKD", "experiment": "Supine blood pressure and heart rate", "outline": "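Vital signs, blood pressure and 24-h pulse rate were safety endpoints, taken as change from baseline. Randomized double-blind design: once-daily morning s.c. test compound titrated 50 μg (4 days), 100 μg (7 days), 200 μg (7 days), 300 μg (14 days), or placebo for 32 days. ANCOVA with baseline as covariate, as-treated population.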"}, "[7]": {"system": "patients with type 2 diabetes and CKD", "experiment": "Treatment-emergent adverse events", "outline": "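Incidence of adverse events and serious adverse events during 32 days of once-daily s.c. dosing (titrated 50→100→200→300 μg) or placebo. Clinically significant hypoglycaemia was defined as capillary or venous plasma glucose <54 mg/dl (3.0 mmol/L). Safety analyses used the as-treated population with descriptive statistics.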"}, "[8]": {"system": "patients with type 2 diabetes and CKD", "experiment": "Clinical chemistry and eGFR percent change", "details": "baseline to day 32"}, "Pharmacokinetics": {"experiment": "Pharmacokinetics", "details": "repeat daily s.c. administration 50-300 μg; plasma", "outline": "(§1)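 Secondary endpoints of a 32-day trial: once-daily morning s.c. dosing titrated through 50 μg for 4 days, 100 μg for 7 days, 200 μg for 7 days and 300 μg for 14 days. Pharmacokinetic parameters and anti-drug antibody titre were summarized with descriptive statistics only.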"}, "[9]": {"system": "patients with type 2 diabetes and CKD", "experiment": "Immunogenicity", "details": "serum anti-drug antibody", "outline": "as §1"}}, "data": [{"substance": "cotadutide", "values": [{"measurement": "Change in LS mean fasting plasma glucose from baseline to day 32", "setting": "[1]; placebo 0.03", "value": 1.09, "unit": "mmol/L"}, {"measurement": "Change in LS mean fasting plasma glucose from baseline to day 32", "setting": "[1]; placebo +0.60, p = .089", "value": "–19.55 mg/dl"}, {"measurement": "Change in LS mean HbA1c from baseline to day 32", "setting": "[1]; placebo +0.01%, p < .001", "value": "–0.65%"}, {"measurement": "Mean percentage of time within target range over a 7-day period", "setting": "[2]; 100 μg dose period, placebo 48.57%", "value": 75.82, "unit": "%"}, {"measurement": "Mean percentage of time within target range over a 7-day period", "setting": "[2]; 200 μg dose period, placebo 54.99%", "value": 78.69, "unit": "%"}, {"measurement": "Mean percentage of time within target range over a 7-day period", "setting": "[2]; 300 μg dose period, placebo 40.66%", "value": 78.18, "unit": "%"}, {"measurement": "Time in clinically significant hypoglycaemia (glucose <54 mg/dl or <3.0 mmol/L)", "setting": "[2]; CGM, entire dosing period, placebo 0.66%, p = .010", "value": 2.01, "unit": "%"}, {"measurement": "Time in hypoglycaemia (glucose <70 mg/dl or <3.9 mmol/L)", "setting": "[2]; CGM, entire dosing period, placebo 2.73%, p = .061", "value": 6.07, "unit": "%"}, {"measurement": "Time in hyperglycaemia (glucose >180 mg/dl or 10 mmol/L)", "setting": "[2]; CGM, entire dosing period, placebo 37.39%, p = .001", "value": 10.50, "unit": "%"}, {"measurement": "Median absolute change in total daily insulin dose from baseline to day 32", "setting": "[3]", "value": "–16.0 units per day"}, {"measurement": "LS mean change in absolute bodyweight from baseline to day 33", "setting": "[4]; 90% CI –4.2, –2.62, placebo –0.13 kg", "value": "–3.41 kg"}, {"measurement": "LS mean percentage change in bodyweight from baseline to day 33", "setting": "[4]; 90% CI –4.55, –2.83, placebo –0.21%", "value": "–3.69%"}, {"measurement": "LS mean change in eGFR", "setting": "[5]; 90% CI –1.29, 3.62, placebo –1.10, p = .268", "value": 1.17, "unit": "ml/min/1.73 m^2"}, {"measurement": "Change in LS mean UACR from baseline to day 33", "setting": "[5]; all participants, placebo 5.43%, not significant", "value": "–7.65%"}, {"measurement": "Increase in LS mean heart rate from baseline to day 32", "setting": "[6]; placebo 3.14, p < .001", "value": 14.13, "unit": "beats per minute"}, {"measurement": "Increase in LS mean supine diastolic blood pressure from baseline to day 32", "setting": "[6]; placebo 3.40, p = .421", "value": 0.57, "unit": "mmHg"}, {"measurement": "Increase in LS mean supine systolic blood pressure from baseline to day 32", "setting": "[6]; placebo 8.69, p = .144", "value": 1.44, "unit": "mmHg"}, {"measurement": "Mild/moderate adverse events, participants", "setting": "[7]; abstract, placebo 35.0%", "value": 71.4, "unit": "%"}, {"measurement": "Treatment-emergent adverse event: Any", "setting": "[7]; n = 21, as-treated, placebo 13 (65.0)", "value": "20 (95.2) n (%)"}, {"measurement": "Treatment-emergent adverse event: Hypoglycaemia", "setting": "[7]; n = 21, clinically significant, capillary or venous plasma glucose <54 mg/dl (3.0 mmol/L), placebo 1 (5.0)", "value": "3 (14.3) n (%)"}, {"measurement": "Treatment-emergent adverse event: Decreased appetite", "setting": "[7]; n = 21, placebo 0", "value": "3 (14.3) n (%)"}, {"measurement": "Treatment-emergent adverse event: Diarrhoea", "setting": "[7]; n = 21, placebo 0", "value": "5 (23.8) n (%)"}, {"measurement": "Treatment-emergent adverse event: Flatulence", "setting": "[7]; n = 21, placebo 0", "value": "2 (9.5) n (%)"}, {"measurement": "Treatment-emergent adverse event: Leading to death (no. patients)", "setting": "[7]; n = 21, placebo 0", "value": "1 (4.8) n (%)"}, {"measurement": "Treatment-emergent adverse event: Serious related to cotadutide", "setting": "[7]; n = 21, placebo 0", "value": "1 (4.8) n (%)"}, {"measurement": "Treatment-emergent adverse event: Dizziness", "setting": "[7]; n = 21, placebo 1 (5.0)", "value": "2 (9.5) n (%)"}, {"measurement": "Treatment-emergent adverse event: Dyspepsia", "setting": "[7]; n = 21, placebo 1 (5.0)", "value": "5 (23.8) n (%)"}, {"measurement": "Treatment-emergent adverse event: Leading to study discontinuation (no. patients)", "setting": "[7]; n = 21, placebo 1 (5.0)", "value": "2 (9.5) n (%)"}, {"measurement": "Treatment-emergent adverse event: Vomiting", "setting": "[7]; n = 21, placebo 1 (5.0)", "value": "6 (28.6) n (%)"}, {"measurement": "Treatment-emergent adverse event: Headache", "setting": "[7]; n = 21, placebo 2 (10.0)", "value": "2 (9.5) n (%)"}, {"measurement": "Treatment-emergent adverse event: Nasopharyngitis", "setting": "[7]; n = 21, placebo 2 (10.0)", "value": "3 (14.3) n (%)"}, {"measurement": "Treatment-emergent adverse event: Serious (no. patients)", "setting": "[7]; n = 21, placebo 2 (10.0)", "value": "2 (9.5) n (%)"}, {"measurement": "Treatment-emergent adverse event: Nausea", "setting": "[7]; n = 21, placebo 4 (20.0)", "value": "9 (42.9) n (%)"}, {"measurement": "Treatment-emergent adverse event: Any related to cotadutide", "setting": "[7]; n = 21, placebo 7 (35.0)", "value": "15 (71.4) n (%)"}, {"measurement": "AEs of severe hypoglycaemia", "setting": "[7]; whole study", "value": "no recorded AEs"}, {"measurement": "Trends or shifts from baseline in serum chemistry", "setting": "[8]", "value": "no clinically meaningful trends or shifts"}, {"measurement": "Exposure at Ctrough with dose", "setting": "Pharmacokinetics", "value": "linear increased exposure"}, {"measurement": "Treatment-boosted ADA response", "setting": "[9]", "value": "No participants"}]}]}
